# Reference: ChEMBL document CHEMBL1146564, “Absolute configuration of sesquiterpenes from Crossopetalum tonduzii and their inhibitory effects on Epstein-Barr virus early antigen activation in Raji cells” (J Nat Prod, 2003)
# Assays:
# Assay type in all cases: cell-based
# [1] = Cytotoxicity against human Raji cells assessed as cell viability at 500 molar ratio/TPA after 48 hrs; settings: read-out: Activity
# Procedure, shortened: (§1)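 Raji cells (EBV genome-carrying Burkitt's lymphoma lymphoblastoid line) in RPMI-1640 were incubated 48 h at 37 °C with n-butyric acid (4 mmol), TPA (32 pmol = 20 ng/mL) and test compound at 10, 100, 500 or 1000 mol ratio to TPA (0.32, 3.2, 16, 32 nmol). Viability is given as percentage of Raji cells.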
# Raji [2] = assay: Inhibition of 12-O-tetradecanoylphorbol-13-acetate-induced EBV-early antigen activation in human Raji cells at 100 molar ratio after 48 hrs relative to TPA; set-up: scale not given: the % may be the effect or the level left; settings: human gammaherpesvirus 4
# Procedure, shortened: (§2)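 EBV-EA induction in Raji cells (RPMI-1640). Cells were held 48 h at 37 °C with n-butyric acid (4 mmol), TPA (32 pmol = 20 ng/mL) and compound at 10–1000 mol ratio/TPA (0.32–32 nmol). EA-positive cells were detected on smears by indirect immunofluorescence. Induction is expressed as percentage relative to the TPA-only positive control. β-Carotene served as reference.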
# Raji [3] = assay: Inhibition of 12-O-tetradecanoylphorbol-13-acetate-induced EBV-early antigen activation in human Raji cells at 500 molar ratio after 48 hrs relative to TPA; set-up: scale not given: the % may be the effect or the level left; settings: human gammaherpesvirus 4; procedure, shortened: as §2
# Raji [4] = assay: Inhibition of 12-O-tetradecanoylphorbol-13-acetate-induced EBV-early antigen activation in human Raji cells at 1000 molar ratio after 48 hrs relative to TPA; set-up: scale not given: the % may be the effect or the level left; settings: human gammaherpesvirus 4; procedure, shortened: as §2
# [5] = Cytotoxicity against human Raji cells assessed as cell viability at 10 molar ratio/TPA after 48 hrs; settings: read-out: Activity; procedure, shortened: as §1
# Raji [6] = assay: Inhibition of 12-O-tetradecanoylphorbol-13-acetate-induced EBV-early antigen activation in human Raji cells at 10 molar ratio after 48 hrs relative to TPA; set-up: scale not given: the % may be the effect or the level left; settings: human gammaherpesvirus 4; procedure, shortened: as §2
# [7] = Cytotoxicity against human Raji cells assessed as cell viability at 100 molar ratio/TPA after 48 hrs; settings: read-out: Activity; procedure, shortened: as §1
# [8] = Cytotoxicity against human Raji cells assessed as cell viability at 1000 molar ratio/TPA after 48 hrs; settings: read-out: Activity; procedure, shortened: as §1
SMILES,"viability at 48 h, 500 molar ratio/TPA [1]",Activity (Raji [2]),Activity (Raji [3]),Activity (Raji [4]),"viability at 48 h, 10 molar ratio/TPA [5]",Activity (Raji [6]),"viability at 48 h, 100 molar ratio/TPA [7]","viability at 48 h, 1000 molar ratio/TPA [8]"
CCC(C)C(=O)OC[C@]12[C@H](OC(=O)c3ccccc3)[C@@H](OC(C)=O)[C@@H]3[C@@H](OC(C)=O)[C@]1(OC3(C)C)[C@@](C)(O)C[C@H](O)[C@@H]2OC(C)=O (stereo not given in full),> 80%,73.7%,31.2%,0%,> 80%,90.5%,> 80%,60%
CC1=C(/C=C/C(C)=C/C=C/C(C)=C/C=C/C=C(C)/C=C/C=C(C)/C=C/C2=C(C)CCCC2(C)C)C(C)(C)CCC1 [BETA CAROTENE],80%,–,–,8.6%,100%,100%,100%,–
CCC(C)C(=O)OC[C@]12[C@H](OC(=O)c3ccccc3)[C@@H](OC(C)=O)[C@@H]3[C@@H](O)[C@]1(OC3(C)C)[C@@](C)(O)C[C@H](OC(C)=O)[C@@H]2OC(C)=O (stereo not given in full),> 80%,77.4%,21.8%,0%,> 80%,94.1%,> 80%,70%
CCC(C)C(=O)OC[C@]12[C@H](OC(=O)c3ccccc3)[C@@H](OC(C)=O)[C@@H]3[C@@H](OC(C)=O)[C@]1(OC3(C)C)[C@@](C)(O)C[C@H](OC(=O)c1ccccc1)[C@@H]2OC(C)=O (stereo not given in full),> 80%,75.9%,33.8%,4.6%,> 80%,96%,> 80%,60%
CCC(C)C(=O)OC[C@]12[C@H](OC(=O)c3ccccc3)[C@@H](O)[C@@H]3[C@@H](O)[C@]1(OC3(C)C)[C@@](C)(O)C[C@H](OC(C)=O)[C@@H]2OC(C)=O (stereo not given in full),> 80%,74%,32.7%,0%,> 80%,90.1%,> 80%,60%
CCC(C)C(=O)OC[C@]12[C@H](OC(=O)c3ccccc3)[C@@H](OC(C)=O)[C@@H]3[C@@H](OC(C)=O)[C@]1(OC3(C)C)[C@@](C)(O)C[C@H](OC(C)=O)[C@@H]2OC(C)=O (stereo not given in full),> 80%,79.2%,22%,0%,> 80%,96.7%,> 80%,70%
